Assay results published in ChEMBL document CHEMBL1671779, “In vivo trypanosomicidal activity of imidazole- or pyrazole-based benzo[g]phthalazine derivatives against acute and chronic phases of Chagas disease” (J Med Chem, 2011).
Calls of active or inactive are those of the source.

Tests used:
[1] = Inhibition of Trypanosoma cruzi iron superoxide dismutase assessed as inhibition of NADPH reduction
Summary of the method: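 Maracay epimastigotes sonicated in sucrose/Tris/EDTA buffer, pH 7.8. Clarified supernatant taken through 35–85% ammonium sulfate cut, then desalted into 20 mM phosphate pH 7.8 with 1 mM EDTA. Activity measured by NAD(P)H oxidation; 1 U gives 50% inhibition of the rate. Compounds at 1, 10, 25, 50, 100 μM. IC50 by linear regression; five determinations; Newman-Keuls test.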

Trypanosoma cruzi [2] = experiment: Antitrypanosomal activity against trypomastigote of Trypanosoma cruzi infected in BALB/c mouse assessed as reduction of anti-Trypanosoma cruzi antibody level at 1 mg/kg, ip qd for 5 days measured after 120 days postinfection by ELISA; assay type: functional; settings: route intraperitoneal
Summary of the method: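 Female BALB/c mice (6–8 weeks, 25–30 g; groups of four for serology) infected ip with 3 × 10^3 metacyclic forms. Dosed 1 mg/kg/day ip for five consecutive days, days 7–12 post-infection. Sera diluted 1:100 tested by ELISA against soluble T. cruzi epimastigote Fe-SOD antigen at days 40 and 120. Read at 490 nm; cutoff is negative-control mean + 3 SD.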

Trypanosoma cruzi [3] = experiment: Effect on metabolic excretion in epimastigotes of Trypanosoma cruzi assessed as succinate excretion level at IC25 concentration after 72 hrs by nuclear magnetic resonance spectroscopy analysis; assay type: ADME, organism-based
Summary of the method: (§1)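 Epimastigote cultures started at 5 × 10^5 cells/mL and given drug at IC25, 72 h at 28 °C. Excreted metabolites assessed by 1H NMR of spent medium, compared with cell-free medium.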

Trypanosoma cruzi [4] = experiment: Effect on metabolic excretion in epimastigotes of Trypanosoma cruzi assessed as acetate excretion level at IC25 concentration after 72 hrs by nuclear magnetic resonance spectroscopy analysis; assay type: ADME, organism-based; summary of the method: as §1
Trypanosoma cruzi [5] = experiment: Effect on metabolic excretion in epimastigotes of Trypanosoma cruzi assessed as L-alanine excretion level at IC25 concentration after 72 hrs by nuclear magnetic resonance spectroscopy analysis; assay type: ADME, organism-based; summary of the method: as §1
Mus musculus [6] = experiment: Toxicity in BALB/c mouse assessed as mortality at 5 mg/kg, ip; assay type: organism-based; parameters: dose 5 mg/kg, route intraperitoneal; settings: in vivo
Trypanosoma cruzi [7] = experiment: Antitrypanosomal activity against trypomastigote of Trypanosoma cruzi infected in BALB/c mouse assessed as reduction of parasitemia at 1 mg/kg, ip for 5 days measured after 40 days postinfection; assay type: functional, organism-based; parameters: dose 1 mg/kg
Summary of the method: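 Female BALB/c mice (6–8 weeks, 25–30 g), groups of five, infected ip with 3 × 10^3 metacyclic forms. Dosed 1 mg/kg/day ip for days 7–12 post-infection. Tail blood (5 μL) diluted 1:15 in citrate/lysis buffer pH 7.2; parasites counted in Neubauer chamber; deaths recorded every two days.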

Trypanosoma cruzi [8] = experiment: Antitrypanosomal activity against epimastigotes of Trypanosoma cruzi assessed as change in ultrastructural morphological changes at IC25 concentration after 72 hrs by transmission electron microscopy; assay type: functional, organism-based
Summary of the method: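 Epimastigotes at 5 × 10^6 cells/mL cultured with drug at IC25 for 72 h. Pelleted at 400g, washed in PBS, then fixed in 2% formaldehyde-glutaraldehyde in 0.05 M cacodylate pH 7.4 for 2 h at 4 °C before transmission electron microscopy.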

[9] = molecular target: Superoxide dismutase [Cu-Zn] (Homo sapiens, UniProt P00441); experiment: Inhibition of human Cu-Zn superoxide dismutase assessed as inhibition of NADPH reduction
Chain of Superoxide dismutase [Cu-Zn] (P00441 whole entry): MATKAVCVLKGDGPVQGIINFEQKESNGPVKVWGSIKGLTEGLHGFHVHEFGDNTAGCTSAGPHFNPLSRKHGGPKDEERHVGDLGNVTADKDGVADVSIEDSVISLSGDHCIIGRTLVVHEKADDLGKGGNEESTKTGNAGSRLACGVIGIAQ
Summary of the method: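 Human erythrocyte CuZn-SOD, purchased, assayed by NAD(P)H oxidation; 1 U gives 50% inhibition of the rate. Compounds at 1, 10, 25, 50, 100 μM. IC50 by linear regression; five determinations; Newman-Keuls test.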

Trypanosoma cruzi [10] = experiment: Antitrypanosomal activity against trypomastigote of Trypanosoma cruzi infected in BALB/c mouse assessed as increase of host survival at 1 mg/kg, ip for 5 days administered 7 days after infection; assay type: functional
Summary of the method: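 Female BALB/c mice (6-8 weeks, 25-30 g) in groups of five were infected intraperitoneally with T. cruzi metacyclic forms, with circulating parasites confirmed on day 5 by microhematocrit. They were dosed intraperitoneally at 1 mg/kg/day for five consecutive days (days 7-12 post-infection) and compared with infected untreated and uninfected controls. Deaths were recorded every two days.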

Trypanosoma cruzi [11] = experiment: Antitrypanosomal activity against epimastigote of Trypanosoma cruzi Maracay after 72 hrs; assay type: functional, organism-based
Summary of the method: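 Maracay strain epimastigotes in exponential phase, obtained in NNN medium with MEM and 20% inactivated FBS and then kept in monophasic MTL culture. Seeded at 2 × 10^6 parasites/mL with 1, 10, 25, 50 or 100 μM compound (0.01% DMSO). Parasites counted by Neubauer hemocytometer at 72 h; IC50 derived.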

[12] = Selectivity index, ratio of IC50 for african green monkey Vero cells to IC50 for epimastigote of Trypanosoma cruzi Maracay; assay type: toxicity, cell-based; settings: read-out: Selectivity Index
Vero = experiment: Cytotoxicity against african green monkey Vero cells after 72 hrs by trypan blue assay; assay type: cell-based; settings: Chlorocebus sabaeus
Summary of the method: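 Vero cells in MEM with 10% inactivated FCS, pH 7.2, 37 °C, 5% CO2. Seeded at 1 × 10^5 cells/mL and grown 2 days, then exposed 72 h to 1, 10, 25, 50 or 100 μM. Viability scored by trypan blue (0.1%) relative to control; IC50 obtained by linear regression.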

Mus musculus [13] = experiment: Toxicity in Trypanosoma cruzi infected BALB/c mouse assessed as lymphocytic infiltration in portal tracts at 5 mg/kg, ip administered 90 days after postinfection by conventional light microscopic analysis; assay type: organism-based; parameters: dose 5 mg/kg, route intraperitoneal; settings: in vivo, 2160 h
Summary of the method: (§2)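 Livers of infected mice dosed at 5 mg/kg, examined at 90 days post-infection. Paraffin sections 4–5 μm, stained with Giemsa, H&E and Masson's trichrome. Slides coded for blinded light microscopy, ≥30 fields per slide. Alterations scored 0–5.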

Mus musculus [14] = experiment: Toxicity in Trypanosoma cruzi infected BALB/c mouse assessed as small interstitial hemorrhage at 5 mg/kg, ip administered 90 days after postinfection by conventional light microscopic analysis; assay type: organism-based; parameters: dose 5 mg/kg, route intraperitoneal; settings: in vivo, 2160 h; summary of the method: as §2
Trypanosoma cruzi [15] = experiment: Effect on metabolic excretion in epimastigotes of Trypanosoma cruzi assessed as lactate excretion level at IC25 concentration after 72 hrs by nuclear magnetic resonance spectroscopy analysis; assay type: ADME, organism-based; summary of the method: as §1
Trypanosoma cruzi [16] = experiment: Antitrypanosomal activity against Trypanosoma cruzi infected in african green monkey Vero cells assessed as reduction of trypomastigote number per infected cell at IC25 after 10 days relative to control; assay type: functional; parameters: scale not given: the % may be the effect or the level left
Trypanosoma cruzi [17] = experiment: Antitrypanosomal activity against Trypanosoma cruzi infected in african green monkey Vero cells assessed as reduction of parasite infection rate at IC25 after 10 days; assay type: functional; parameters: scale not given: the % may be the effect or the level left
Summary of the method: (§3)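 Vero cells seeded at 1 × 10^5 cells/well on coverslips and grown 2 days in MEM at 37 °C, 5% CO2. Infected with metacyclic forms at 10:1, obtained by culture in modified Grace's medium at 28 °C for 12 days. Drug present 6 h, then removed by washing; cultures grown 10 days with medium renewed every 48 h. Methanol-fixed, Giemsa-stained; >100 host cells counted; means of four determinations.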

Trypanosoma cruzi [18] = experiment: Antitrypanosomal activity against Trypanosoma cruzi infected in african green monkey Vero cells assessed as reduction of amastigote number per infected cell at IC25 after 10 days relative to control; assay type: functional; parameters: scale not given: the % may be the effect or the level left; summary of the method: as §3
Trypanosoma cruzi [19] = experiment: Effect on metabolic excretion in epimastigotes of Trypanosoma cruzi assessed as malate excretion level at IC25 concentration after 72 hrs by nuclear magnetic resonance spectroscopy analysis; assay type: ADME, organism-based
Mus musculus [20] = experiment: Toxicity in Trypanosoma cruzi infected BALB/c mouse assessed as hepatic destruction at 5 mg/kg, ip administered 90 days after postinfection by conventional light microscopic analysis; assay type: organism-based; parameters: dose 5 mg/kg, route intraperitoneal; settings: in vivo, 2160 h; summary of the method: as §2
Mus musculus [21] = experiment: Toxicity in Trypanosoma cruzi infected BALB/c mouse assessed as lymphocytic infiltration at 5 mg/kg, ip administered 90 days after postinfection by conventional light microscopic analysis; assay type: organism-based; parameters: dose 5 mg/kg, route intraperitoneal; settings: in vivo, 2160 h; summary of the method: as §2

Compound | IC50 [1] | deltaA (Trypanosoma cruzi [2]) | Activity (Trypanosoma cruzi [3]) | Activity (Trypanosoma cruzi [4]) | Activity (Trypanosoma cruzi [5]) | Activity (Mus musculus [6]) | Activity (Trypanosoma cruzi [7]) | Activity (Trypanosoma cruzi [8]) | IC50 [9] | Activity (Trypanosoma cruzi [10]) | Activity (Trypanosoma cruzi [16]) | Activity (Trypanosoma cruzi [17]) | Activity (Trypanosoma cruzi [18]) | further results
Clc1nnc(NCCCn2ccnc2)c2cc3ccccc3cc12 | 1.3 µM | -0.151 absorbance units | -49% | -26% | 61% | Non-toxic | Active | Active | 129 µM | Active |  |  |  | 
Clc1nnc(Nc2cc[nH]n2)c2cc3ccccc3cc12 | 17.2 µM | -0.228 absorbance units | 27% | -36% |  | Non-toxic | Active | Active | 103 µM | Active | 63% | 68% | 56% | IC50 (Trypanosoma cruzi [11]): 17.5 µM; selectivity ratio [12]: 7.58; IC50 (Vero): 133 µM; Activity (Mus musculus [13]): Toxic; Activity (Mus musculus [14]): Toxic; Activity (Trypanosoma cruzi [15]): -61%
c1ccc2cc3c(Nc4ccn[nH]4)nnc(Nc4ccn[nH]4)c3cc2c1 [1,4-BIS(3'-PYRAZOLYLAMINO)BENZO[G]PHTHALAZINE] |  |  | -24% |  |  | Non-toxic |  |  | 96.6 µM |  |  |  |  | selectivity ratio [12]: 2.99; Activity (Trypanosoma cruzi [15]): -55%; Activity (Trypanosoma cruzi [19]): 100%
c1ccc2cc3c(NCCCn4ccnc4)nnc(NCCCn4ccnc4)c3cc2c1 | 28.3 µM | 0.266 absorbance units | -27% | -22% | 43% | Non-toxic | Active |  | 67.9 µM | Active |  |  |  | 
c1ccc2cc3c(NCCc4c[nH]cn4)nnc(NCCc4c[nH]cn4)c3cc2c1 | 29.6 µM | 0.044 absorbance units |  |  |  |  | Active | Active |  | Active |  |  |  | 
Clc1nnc(NCCc2c[nH]cn2)c2cc3ccccc3cc12 | 9.4 µM | -0.076 absorbance units | -37% | -18% | 22% | Non-toxic | Active | Active | 787 µM | Active |  |  |  | Activity (Mus musculus [20]): Toxic; Activity (Mus musculus [21]): Toxic
c1ccc2cc3c(NCCc4cnc[nH]4)nnc(NCCc4cnc[nH]4)c3cc2c1 |  |  | -39% | -30% | 35% | Non-toxic |  |  | 366 µM |  |  |  |  | 
O=C(Cn1ccnc1[N+](=O)[O-])NCc1ccccc1 [BENZNIDAZOLE] |  | 0.11 absorbance units |  |  |  |  |  |  |  |  | 43% | 39% | 15% | Activity (Trypanosoma cruzi [10]; route intraperitoneal): 80%
c1ccc2cc3c(Nc4cc[nH]n4)nnc(Nc4cc[nH]n4)c3cc2c1 [1,4-BIS(3'-PYRAZOLYLAMINO)BENZO[G]PHTHALAZINE] | 22.9 µM | 0.138 absorbance units |  |  |  |  | Active | Active |  | Active | 53% | 63% | 40% | IC50 (Trypanosoma cruzi [11]): 32.8 µM; IC50 (Vero): 98.3 µM
